Here are results for one compound from ChEMBL document CHEMBL4406821, “Novel dual inhibitors targeting CDK4 and VEGFR2 synergistically suppressed cancer progression and angiogenesis” (Eur J Med Chem, 2019).

Series [1] in a line: Toxicity in BALB/c mouse assessed as effect on blood parameter by measuring lymphocytes content at 40 mg/kg, po administered once two days for 4 times by hematology analyzer. Particulars: in vivo.
For series [2], the target named is SRSF protein kinase 2 (Homo sapiens) (UniProt P78362). Put plainly: Inhibition of recombinant human SRPK2 (46 to end residues) at 1 uM using RSRSRSRSRSRSRSR as substrate incubated for 40 mins in presence of [gamma-33P]-ATP by scintillation counting method relative to control.
Chain of SRSF protein kinase 2 (Homo sapiens) (P78362 whole entry, looked up): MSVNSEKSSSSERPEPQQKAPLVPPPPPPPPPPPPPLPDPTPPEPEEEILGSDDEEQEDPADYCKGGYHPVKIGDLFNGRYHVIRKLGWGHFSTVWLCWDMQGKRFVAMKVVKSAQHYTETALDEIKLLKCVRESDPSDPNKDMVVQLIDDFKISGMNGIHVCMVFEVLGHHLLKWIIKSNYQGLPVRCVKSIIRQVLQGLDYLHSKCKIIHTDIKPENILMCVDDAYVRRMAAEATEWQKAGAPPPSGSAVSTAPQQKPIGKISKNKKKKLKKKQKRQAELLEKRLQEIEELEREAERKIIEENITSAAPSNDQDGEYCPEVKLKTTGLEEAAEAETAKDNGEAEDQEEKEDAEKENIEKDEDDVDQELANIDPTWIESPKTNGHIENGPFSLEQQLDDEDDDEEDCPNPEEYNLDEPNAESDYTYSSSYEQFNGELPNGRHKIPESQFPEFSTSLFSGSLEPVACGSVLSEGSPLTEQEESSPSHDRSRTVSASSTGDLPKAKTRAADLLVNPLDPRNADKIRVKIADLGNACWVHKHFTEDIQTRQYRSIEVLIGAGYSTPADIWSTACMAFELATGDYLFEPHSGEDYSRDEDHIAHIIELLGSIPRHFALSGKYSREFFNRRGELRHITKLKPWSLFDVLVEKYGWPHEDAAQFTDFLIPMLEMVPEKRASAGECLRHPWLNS
Series [3] concerns Hepatocyte growth factor receptor (Homo sapiens), P08581 [D1246N]. The series can be described thus: Inhibition of recombinant human Met D1246N mutant (974 to end residues) at 1 uM using KKKGQEEEYVFIE as substrate incubated for 40 mins in presence of [gamma-33P]-ATP by scintillation counting method relative to control.
For series [4], the target named is Tyrosine-protein kinase FRK (Homo sapiens) (UniProt P42685). The series can be described thus: Inhibition of recombinant human PTK5 (218 to end residues) at 1 uM using GGEEEEYFELVKKKK as substrate incubated for 40 mins in presence of [gamma-33P]-ATP by scintillation counting method relative to control.
Series [5] deals with SRSF protein kinase 1 (Homo sapiens) (UniProt Q96SB4). Put plainly: Inhibition of recombinant human SRPK1 (2 to end residues) at 1 uM using RSRSRSRSRSRSRSR as substrate incubated for 40 mins in presence of [gamma-33P]-ATP by scintillation counting method relative to control.
Chain of SRSF protein kinase 1 (Homo sapiens) (Q96SB4 whole entry): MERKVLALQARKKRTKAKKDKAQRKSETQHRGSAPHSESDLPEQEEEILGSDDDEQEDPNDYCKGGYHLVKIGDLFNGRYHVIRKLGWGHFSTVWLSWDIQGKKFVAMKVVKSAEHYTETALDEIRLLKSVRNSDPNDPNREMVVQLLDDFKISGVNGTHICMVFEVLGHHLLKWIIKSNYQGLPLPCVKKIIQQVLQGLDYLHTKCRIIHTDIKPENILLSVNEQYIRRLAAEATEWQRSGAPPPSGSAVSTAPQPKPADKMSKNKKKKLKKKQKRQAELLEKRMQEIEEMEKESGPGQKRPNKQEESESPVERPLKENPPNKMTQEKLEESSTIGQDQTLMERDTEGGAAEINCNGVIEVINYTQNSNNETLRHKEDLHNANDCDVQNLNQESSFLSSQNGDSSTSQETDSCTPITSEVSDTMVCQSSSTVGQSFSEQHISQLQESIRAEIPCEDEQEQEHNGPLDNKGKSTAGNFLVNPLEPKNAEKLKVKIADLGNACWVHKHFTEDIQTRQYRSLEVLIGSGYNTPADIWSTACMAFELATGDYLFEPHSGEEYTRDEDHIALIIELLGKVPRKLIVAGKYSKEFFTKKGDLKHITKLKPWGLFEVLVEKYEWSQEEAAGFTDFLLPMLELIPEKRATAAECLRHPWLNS
For series [6], the target named is Serine/threonine-protein kinase mTOR (Homo sapiens) (UniProt P42345). The series can be described thus: Inhibition of recombinant human full length mTOR at 1 uM using as peptide substrate incubated for 40 mins in presence of [gamma-33P]-ATP by scintillation counting method relative to control. The gist of the method:
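Single-point inhibition at 1 uM measured in a commercial kinase profiling panel (KinaseProfiler); each value is the mean of two independent experiments.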

Series [7] has as its target Receptor-interacting serine/threonine-protein kinase 1 (Homo sapiens) (UniProt Q13546). The series can be described thus: Inhibition of recombinant human RIPK1 (8 to 322 residues) at 1 uM using myelin basic protein as substrate incubated for 40 mins in presence of [gamma-33P]-ATP by scintillation counting method relative to control.
For series [8], the target named is PI3K p110 beta/p85 alpha (Homo sapiens) (UniProt P27986+P42338). Put plainly: Inhibition of recombinant human full length PI3K p110beta/p85alpha at 1 uM using phosphatidylinositol-4, 5-bisphosphate as substrate incubated for 40 mins in presence of [gamma-33P]-ATP by scintillation counting method relative to control. It counts as protein-complex assay.
Series [9] deals with Serine/threonine-protein kinase ATR (Homo sapiens) (UniProt Q13535). The series can be described thus: Inhibition of recombinant human full length ATR at 1 uM using GST-cMyc-p53 as substrate incubated for 40 mins in presence of [gamma-33P]-ATP by scintillation counting method relative to control. The gist of the method:
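Tested at a single 1 uM in an outsourced commercial kinase-profiling panel, read as percent inhibition. Each value is the mean of two independent experiments.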

For series [10], the target named is Epithelial discoidin domain-containing receptor 1 (Homo sapiens) (UniProt Q08345). Put plainly: Inhibition of recombinant human DDR1 (492 to end residues) at 1 uM using KKKSPGEYVNIEFG as substrate incubated for 40 mins in presence of [gamma-33P]-ATP by scintillation counting method relative to control. The gist of the method: (§1)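 Kinase panel profiling at 1 μM performed by Eurofins KinaseProfiler; percent inhibition reported as mean of two independent experiments.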

In series [11] the target is Casein kinase I isoform gamma-2 (Homo sapiens) (UniProt P78368). Put plainly: Inhibition of recombinant human CK1gamma2 (18 to end residues) at 1 uM using KRRRALS(p)VAS as substrate incubated for 40 mins in presence of [gamma-33P]-ATP by scintillation counting method relative to control. The essentials:
as §1

The subject of series [12] is Fibroblast growth factor receptor 2 (Homo sapiens), P21802 [N549H]. The series can be described thus: Inhibition of recombinant human FGFR2 N549H mutant (456 to 770 residues) at 1 uM using GGEEEEYFELVKKKK as substrate incubated for 40 mins in presence of [gamma-33P]-ATP by scintillation counting method relative to control.
Series [13] concerns the target Serine/threonine-protein kinase Nek2 (Homo sapiens) (UniProt P51955). Put plainly: Inhibition of recombinant human full length NEK2 at 1 uM using myelin basic protein as substrate incubated for 40 mins in presence of [gamma-33P]-ATP by scintillation counting method relative to control.
Series [14] concerns the target Tyrosine-protein kinase Srms (Homo sapiens) (UniProt Q9H3Y6). Put plainly: Inhibition of recombinant human SRMS at 1 uM incubated for 40 mins in presence of [gamma-33P]-ATP by scintillation counting method relative to control.
Series [15] has as its target Vascular endothelial growth factor receptor 2 (Homo sapiens, UniProt P35968). The series can be described thus: Inhibition of VEGFR2 in HUVEC cells assessed as reduction in VEGFR2 phosphorylation at 20 to 40 nM incubated for 48 hrs by Western blot analysis. The format is cell-based. The essentials:
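HUVECs were maintained in 1640 medium with 10% FBS. They were treated with graded concentrations for 48 h, PBS-washed and lysed in RIPA buffer. Immunoblots were probed for total and phospho VEGFR2, STAT3, Akt, Erk1 and Src, each at 1:1000. β-actin served as loading control.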

Series [16] has as its target Dual specificity mitogen-activated protein kinase kinase 7 (Homo sapiens) (UniProt O14733). Put plainly: Inhibition of recombinant human MKK7beta (2 to end residues) at 1 uM using unactive JNK1a1 as substrate incubated for 40 mins in presence of [gamma-33P]-ATP by scintillation counting method relative to control.
Series [17] can be described thus: Toxicity in BALB/c mouse assessed as effect on blood parameter by measuring MCHC at 40 mg/kg, po administered once two days for 4 times by hematology analyzer. The settings on record: in vivo.
Series [18] has as its target CDK4/Cyclin D3 (Homo sapiens) (UniProt P11802+P30281). Put plainly: Inhibition of recombinant full length human CDK4/Cyclin D3 using Rb-fragmen as substrate at 1 uM incubated for 40 mins by [gamma-33P]-ATP based radiometric assay relative to control. The format is protein-complex assay. The essentials:
as §1

The target in series [19] is Serine/threonine-protein kinase Sgk3 (Homo sapiens) (UniProt Q96BR1). The series can be described thus: Inhibition of recombinant human SGK3 (119 to end residues) at 1 uM using GRPRTSSFAEGKK as substrate incubated for 40 mins in presence of [gamma-33P]-ATP by scintillation counting method relative to control.
For series [20], the target named is PI3-kinase p110-alpha/p85-alpha (Homo sapiens) (UniProt P27986+P42336). The series can be described thus: Inhibition of recombinant human full length PI3K p110alpha/p85alpha at 1 uM using phosphatidylinositol 4,5-bisphosphate as substrate incubated for 40 mins in presence of [gamma-33P]-ATP by scintillation counting method relative to control. The format is protein-complex assay.

For series [21], the target named is PAS domain-containing serine/threonine-protein kinase (Homo sapiens) (UniProt Q96RG2). The series can be described thus: Inhibition of recombinant human PASK (995 to end residues) at 1 uM using KKLNRTLSFAEPG as substrate incubated for 40 mins in presence of [gamma-33P]-ATP by scintillation counting method relative to control.

One may read the inhibition as the percentage by which the read-out fell short of the control.

The structures appear in SMILES notation. Active and inactive are the calls of the source. The calls are words filed in the database; no cut-off is given here.

Chain of Receptor-interacting serine/threonine-protein kinase 1 (Homo sapiens) (Q13546 whole entry, the tested form may be a part): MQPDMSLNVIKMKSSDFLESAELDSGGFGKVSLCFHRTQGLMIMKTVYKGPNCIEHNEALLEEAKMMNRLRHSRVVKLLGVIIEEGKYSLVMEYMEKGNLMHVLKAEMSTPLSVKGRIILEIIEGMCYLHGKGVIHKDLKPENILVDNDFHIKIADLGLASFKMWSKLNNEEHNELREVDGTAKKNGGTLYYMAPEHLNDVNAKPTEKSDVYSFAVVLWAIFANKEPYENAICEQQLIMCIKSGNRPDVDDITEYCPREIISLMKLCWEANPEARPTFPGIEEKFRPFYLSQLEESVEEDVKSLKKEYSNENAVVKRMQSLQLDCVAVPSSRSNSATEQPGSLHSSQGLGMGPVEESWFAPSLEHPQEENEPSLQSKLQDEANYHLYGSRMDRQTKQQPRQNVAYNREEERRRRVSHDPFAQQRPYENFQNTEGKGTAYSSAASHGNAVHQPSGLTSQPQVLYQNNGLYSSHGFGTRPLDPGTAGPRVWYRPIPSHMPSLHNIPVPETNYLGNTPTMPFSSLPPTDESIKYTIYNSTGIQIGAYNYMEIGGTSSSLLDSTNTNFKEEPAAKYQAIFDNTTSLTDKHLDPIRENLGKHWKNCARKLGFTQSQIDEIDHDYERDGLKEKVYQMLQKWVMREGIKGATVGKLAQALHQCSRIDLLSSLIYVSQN
Chain of Vascular endothelial growth factor receptor 2 (P35968 whole entry): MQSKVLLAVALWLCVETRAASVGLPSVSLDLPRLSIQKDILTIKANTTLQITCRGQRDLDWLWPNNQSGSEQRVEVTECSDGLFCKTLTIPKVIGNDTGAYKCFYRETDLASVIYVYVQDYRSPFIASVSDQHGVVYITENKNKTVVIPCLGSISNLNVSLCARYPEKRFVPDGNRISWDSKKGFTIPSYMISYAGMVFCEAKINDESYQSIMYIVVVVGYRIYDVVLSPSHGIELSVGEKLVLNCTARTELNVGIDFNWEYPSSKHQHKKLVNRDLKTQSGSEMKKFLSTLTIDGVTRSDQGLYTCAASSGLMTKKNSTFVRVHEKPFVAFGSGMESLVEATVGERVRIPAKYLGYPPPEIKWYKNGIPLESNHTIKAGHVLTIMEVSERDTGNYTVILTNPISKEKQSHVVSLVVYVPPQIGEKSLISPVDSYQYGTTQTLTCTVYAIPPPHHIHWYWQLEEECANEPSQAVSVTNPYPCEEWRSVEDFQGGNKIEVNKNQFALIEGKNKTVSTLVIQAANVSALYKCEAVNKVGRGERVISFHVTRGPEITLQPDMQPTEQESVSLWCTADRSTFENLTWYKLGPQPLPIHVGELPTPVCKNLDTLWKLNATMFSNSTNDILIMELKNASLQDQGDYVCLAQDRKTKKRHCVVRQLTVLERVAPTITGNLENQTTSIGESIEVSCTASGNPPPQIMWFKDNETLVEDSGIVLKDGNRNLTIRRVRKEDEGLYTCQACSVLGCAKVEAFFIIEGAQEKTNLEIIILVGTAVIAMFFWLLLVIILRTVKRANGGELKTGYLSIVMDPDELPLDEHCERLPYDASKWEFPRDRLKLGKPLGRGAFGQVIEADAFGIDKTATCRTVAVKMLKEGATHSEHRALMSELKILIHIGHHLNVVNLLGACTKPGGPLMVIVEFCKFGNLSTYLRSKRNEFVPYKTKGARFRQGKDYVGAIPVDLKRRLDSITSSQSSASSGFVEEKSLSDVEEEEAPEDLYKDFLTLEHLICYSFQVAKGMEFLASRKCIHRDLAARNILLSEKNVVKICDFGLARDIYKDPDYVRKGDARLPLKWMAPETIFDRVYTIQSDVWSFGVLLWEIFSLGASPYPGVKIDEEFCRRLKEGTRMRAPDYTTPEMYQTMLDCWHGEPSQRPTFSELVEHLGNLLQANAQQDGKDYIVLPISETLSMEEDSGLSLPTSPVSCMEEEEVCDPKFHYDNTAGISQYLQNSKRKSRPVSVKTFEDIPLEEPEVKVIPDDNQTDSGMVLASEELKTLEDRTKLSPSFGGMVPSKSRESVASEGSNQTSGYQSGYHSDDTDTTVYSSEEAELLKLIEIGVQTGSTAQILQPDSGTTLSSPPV
Chain of Fibroblast growth factor receptor 2 (Homo sapiens), P21802 [N549H] (P21802 whole entry N549H, the tested form may be a part): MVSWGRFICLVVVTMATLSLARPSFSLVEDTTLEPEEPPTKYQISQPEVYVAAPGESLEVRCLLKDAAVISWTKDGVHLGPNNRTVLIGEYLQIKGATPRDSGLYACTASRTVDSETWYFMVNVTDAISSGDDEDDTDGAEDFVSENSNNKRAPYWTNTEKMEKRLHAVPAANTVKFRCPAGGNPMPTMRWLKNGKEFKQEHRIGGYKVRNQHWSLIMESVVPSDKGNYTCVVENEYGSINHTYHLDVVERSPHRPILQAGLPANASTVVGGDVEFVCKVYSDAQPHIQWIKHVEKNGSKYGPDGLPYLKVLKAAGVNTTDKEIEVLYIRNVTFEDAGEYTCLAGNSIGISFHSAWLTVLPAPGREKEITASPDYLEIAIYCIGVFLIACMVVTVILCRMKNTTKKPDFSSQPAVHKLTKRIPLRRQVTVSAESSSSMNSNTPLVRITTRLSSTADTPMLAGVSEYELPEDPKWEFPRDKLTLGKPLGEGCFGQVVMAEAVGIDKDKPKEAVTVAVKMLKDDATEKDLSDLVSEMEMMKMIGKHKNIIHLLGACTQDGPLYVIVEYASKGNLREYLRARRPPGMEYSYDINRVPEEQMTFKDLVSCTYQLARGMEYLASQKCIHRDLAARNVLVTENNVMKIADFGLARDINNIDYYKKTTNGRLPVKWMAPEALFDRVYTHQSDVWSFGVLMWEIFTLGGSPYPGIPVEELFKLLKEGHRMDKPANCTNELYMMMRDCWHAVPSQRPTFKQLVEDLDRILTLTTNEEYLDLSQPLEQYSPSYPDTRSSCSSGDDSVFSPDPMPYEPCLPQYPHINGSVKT
Chain of Dual specificity mitogen-activated protein kinase kinase 7 (Homo sapiens) (O14733 whole entry): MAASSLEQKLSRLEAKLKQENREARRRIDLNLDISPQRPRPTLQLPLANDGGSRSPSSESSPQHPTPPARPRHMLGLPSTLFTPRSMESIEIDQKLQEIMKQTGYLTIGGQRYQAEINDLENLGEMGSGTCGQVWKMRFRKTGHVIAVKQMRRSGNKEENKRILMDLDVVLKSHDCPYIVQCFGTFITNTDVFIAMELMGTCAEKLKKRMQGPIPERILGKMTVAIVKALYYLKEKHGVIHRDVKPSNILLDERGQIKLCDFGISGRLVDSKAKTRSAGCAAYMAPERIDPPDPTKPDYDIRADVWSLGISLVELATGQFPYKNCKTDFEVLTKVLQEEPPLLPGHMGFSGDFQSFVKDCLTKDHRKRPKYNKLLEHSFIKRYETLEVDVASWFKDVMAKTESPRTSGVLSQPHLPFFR
Chain of Casein kinase I isoform gamma-2 (Homo sapiens) (P78368 whole entry, looked up, canonical isoform): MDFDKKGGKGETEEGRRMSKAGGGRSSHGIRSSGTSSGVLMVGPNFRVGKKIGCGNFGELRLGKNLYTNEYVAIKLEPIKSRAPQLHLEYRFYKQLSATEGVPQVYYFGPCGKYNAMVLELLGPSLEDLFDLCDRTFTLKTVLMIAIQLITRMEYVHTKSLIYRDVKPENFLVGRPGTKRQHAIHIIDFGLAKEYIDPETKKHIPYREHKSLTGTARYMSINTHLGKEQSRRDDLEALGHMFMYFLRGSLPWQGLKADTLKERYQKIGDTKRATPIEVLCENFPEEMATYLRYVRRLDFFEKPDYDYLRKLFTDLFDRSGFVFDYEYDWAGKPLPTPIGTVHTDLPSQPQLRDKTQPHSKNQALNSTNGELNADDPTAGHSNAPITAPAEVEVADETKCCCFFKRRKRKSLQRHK

Take `Cc1ccc(NC(=O)C2(C(=O)Nc3ccc(Nc4ncc(F)c(-c5cc(F)c6nc(C)n(C(C)C)c6c5)n4)cc3)CC2)cc1`: the Activity result in series [1] and in series [17] was “Non-Toxic” throughout. Also, the inhibition in [2] came to 17%; in [3], 51%; in series [4], 10%; in [5] it was 21%; in series [6], 0%; in series [7], 15%. Further, the inhibition in series [8] was found to be 12%; in series [9], 0%; in series [10], 73%; in series [11] it was 49%; in series [12], 7%; in [13], 57%. Also, the inhibition in [14] was 4%; in [16], 13%; in [18], 97%; in [19], 11%; in series [20] it was 7%; in series [21], 19%. In series [15], the inhibition entry is “Active”.
